In the library only some 2.3% were active in any assay of this set; here they are far more common.
TRPC4 PAM: TRPC4 (mouse) allosteric potentiation. B-score at 10 µM. HEK293 TRPC4beta/mu-opioid, DAMGO EC20, Fluo-4 Ca2+ flux; hits give high values. AID 2227. Q9QUQ5. 0.42% of 310,000 active;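 active means B-score of calcium response area above 5 SD of library B-scores, with initial fluorescence ratio within 5 SD of library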
Target sequence (Q9QUQ5 whole entry, looked up): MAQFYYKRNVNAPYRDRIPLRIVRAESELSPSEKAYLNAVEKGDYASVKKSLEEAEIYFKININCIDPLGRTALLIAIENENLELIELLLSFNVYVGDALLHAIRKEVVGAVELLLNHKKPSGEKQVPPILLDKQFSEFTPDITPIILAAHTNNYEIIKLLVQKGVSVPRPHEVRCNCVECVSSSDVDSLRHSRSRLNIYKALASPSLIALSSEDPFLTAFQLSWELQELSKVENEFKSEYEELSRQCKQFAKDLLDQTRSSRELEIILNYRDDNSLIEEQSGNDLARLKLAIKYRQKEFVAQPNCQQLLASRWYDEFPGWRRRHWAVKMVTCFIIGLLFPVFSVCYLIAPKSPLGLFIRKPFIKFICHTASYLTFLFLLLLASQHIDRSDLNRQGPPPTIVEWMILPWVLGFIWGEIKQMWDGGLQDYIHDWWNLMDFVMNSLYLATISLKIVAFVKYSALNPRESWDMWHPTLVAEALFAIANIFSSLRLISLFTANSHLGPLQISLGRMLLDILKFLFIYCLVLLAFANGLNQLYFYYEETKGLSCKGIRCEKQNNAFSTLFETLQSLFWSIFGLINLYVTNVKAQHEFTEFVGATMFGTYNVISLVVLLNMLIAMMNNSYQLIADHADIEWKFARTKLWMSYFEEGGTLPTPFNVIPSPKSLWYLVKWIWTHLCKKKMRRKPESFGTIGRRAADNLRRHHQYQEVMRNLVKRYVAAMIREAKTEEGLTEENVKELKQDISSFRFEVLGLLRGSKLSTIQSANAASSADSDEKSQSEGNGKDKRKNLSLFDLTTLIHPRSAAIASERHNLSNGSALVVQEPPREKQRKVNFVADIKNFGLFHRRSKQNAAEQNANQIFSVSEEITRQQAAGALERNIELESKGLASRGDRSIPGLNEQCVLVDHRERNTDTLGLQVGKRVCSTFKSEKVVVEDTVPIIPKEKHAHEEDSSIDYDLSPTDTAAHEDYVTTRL
TRPC6 act: activates the mouse TRPC6 cation channel. Q61143. HEK293-TRPC6 membrane potential dye fluorescence; hits give high values. B-score at 10 µM. 0.13% of 310,000 active. AID 2550;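 active means B-score of the integrated fluorescence ratio above library mean plus 3 SD, and starting fluorescence ratio within library mean plus 5 SD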;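 further: higher score means more depolarization so channel activation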
TRPC6 inhibitor: mouse TRPC6 channel inhibition; Q61143; HEK293-TRPC6, membrane potential dye, ACh-evoked depolarization; hits give low values; B-score at 10 µM; 1.1% of 310,000 active; AID 2553;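 active means B-score under library mean minus 3 SD, initial fluorescence not abnormally high, positive integrated signal ratio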;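 further: B-score derived from integrated fluorescence ratio over the kinetic read; more negative B-score means stronger inhibition of depolarization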
TRPC4 agonist: activators of mouse TRPC4 channel; Q9QUQ5; HEK293 TRPC4beta/mu-opioid, Fluo4 calcium fluorescence; hits give high values; B-score at 10 µM; 0.49% of 310,000 active; AID 2237;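 active means B-score above 5 SD of library B-scores, and initial fluorescence ratio not above library mean plus 5 SD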;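 further: positive B-score marks a calcium rise read as TRPC4 activation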
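System: HEK293 cells stably co-expressing mouse TRPC4beta and mu-opioid receptor; Schedule: Fluo4 dye loading 45 min at room temperature, 110 s recording; Detection: Fluo4 fluorescence, kinetic; Evaluation: B-scored integrated calcium fluorescence ratio; Controls: buffer (low) and maximal DAMGO (high).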
TRPC4 inh: inhibitors of mouse TRPC4 channel; 0.39% of 300,000 active; HEK293 TRPC4beta/mu-opioid, DAMGO-evoked Fluo4 calcium flux; hits give low values; Q9QUQ5; AID 2247; B-score at 10 µM;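 active means B-score over 3 SD under the library average, no early fluorescence shift, positive overall ratio signal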
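Test system – stable TRPC4beta/mu-opioid receptor HEK293 cells · Probe or stimulus – DAMGO, a submaximal dose followed by a maximal one · Dosing – one concentration per compound · Signal – Fluo4 calcium fluorescence by kinetic imaging, 5 s 1 Hz baseline · Evaluation – per-well B score of integrated baseline-normalized Fluo4 ratio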
TRPC4 sel inh 2: second selectivity test of TRPC6 inhibitors: effect on mouse TRPC4; shares compounds with TRPC6 inhibitor; HEK293 TRPC4/MOR, membrane potential dye fluorescence; channel activated by saturating DAMGO dose; inhibition, % at 10 µM; 42% of 920 active;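 active means compounds whose fluorescence signal differed from control wells by over 3 SD, either direction, in both duplicate plates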
TRPC4 spec: tests whether TRPC6 inhibitors also affect mouse TRPC4 | activity change, negative = inhibition, % at 10 µM | 61% of 920 active | HEK293 TRPC4/mu-opioid, membrane potential fluorescence | shares compounds with TRPC6 inhibitor;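 active means rise or fall in signal beyond 3 SD of buffer-only wells in both replicate plates, either sign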;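 further: integrated kinetic ratio of fluorescence range over baseline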
HEK293 MPD ctr 2-1: second check of TRPC6 inhibitor effects in parental HEK293 cells. signal change vs control, % at 10 µM. parental HEK293 membrane potential dye fluorescence; maximal acetylcholine challenge after compound addition. shares compounds with TRPC6 inhibitor. 31% of 920 active;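 active means membrane potential signal moving either way by over 3 SD of the maximum-effect control, in both duplicate plates, meaning non-specific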
HEK293 MPD ctr-1: counter-screen for TRPC6 inhibitors: effect in parental HEK293 cells | membrane potential signal change, % at 10 µM | AID 2780 | parental HEK293 membrane potential dye fluorescence | 60% of 920 active | shares compounds with TRPC6 inhibitor;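 active means membrane potential signal shifting up or down by more than 3 SD of buffer-only wells, on both duplicate plates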
HEK293 MPD ctr-2: counter-screen for TRPC6 modulators: effect in parental HEK293 cells. shares compounds with TRPC6 inhibitor. membrane potential dye fluorescence. membrane potential signal change, % at 10 µM. 51% of 2,400 active;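 active means membrane potential signal moves up or down beyond 5 SD from buffer-only wells, on both duplicate plates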
HEK293 MPD ctr 2-2: second counter-screen for TRPC6 modulators: effect in parental HEK293 cells | shares compounds with TRPC6 inhibitor | 14% of 2,400 active | membrane potential dye fluorescence; after compound, maximal acetylcholine stimulation | inhibition, % at 10 µM;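 active means membrane potential signal drops by more than 5 SD from the mean control signal, in both duplicate plates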
TRPC4/MOR mod: mouse TRPC4 off-target activity of TRPC6 modulators; shares compounds with TRPC6 inhibitor; HEK293 TRPC4/mu-opioid, membrane potential fluorescence; percent change from control (negative = decrease, positive = increase), % at 10 µM; 69% of 2,400 active;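 active means membrane potential signal moved up or down beyond 5 SD of buffer control wells, in both duplicate plates, actives on both sides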
TRPC4 ctr inh 2: second check of whether TRPC6 modulators also affect mouse TRPC4 | inhibition, % at 10 µM | 55% of 2,400 active | HEK293 TRPC4/mu-opioid, membrane potential dye fluorescence; stimulated with maximal-effect DAMGO | AID 488928 | shares compounds with TRPC6 inhibitor;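 active means drop in membrane potential signal beyond 5 SD of the control wells in both duplicate plates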;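 further: TRPC4 counter screen for TRPC6 hits run under conditions tuned for TRPC6 not TRPC4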
TRPC6 block conf: confirmation of mouse TRPC6 inhibitors; shares compounds with TRPC6 inhibitor; HEK293-TRPC6, membrane potential dye, ACh-evoked depolarization; inhibition, % at 10 µM; 43% of 3,300 active; AID 488960;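 active means fluorescence ratio falls more than 5 SD below the full-stimulation control mean, in both duplicate runs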;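 further: integrated fluorescence ratio of peak minus minimum over baseline after agonist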
TRPC6 act conf: mouse TRPC6 activator confirmation; AID 488961; activation, % at 10 µM; shares compounds with TRPC6 inhibitor; 11% of 2,800 active; HEK293-TRPC6 membrane potential dye fluorescence, FDSS;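 active means ratio signal rise beyond 5 SD above unstimulated control wells' mean, seen in both duplicate runs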
Numbers stand for hits; - = inactive; . = no result shown.

SMILES	TRPC4 PAM	TRPC6 act	TRPC6 inhibitor	TRPC4 agonist	TRPC4 inh	HEK293 MPD ctr-2	HEK293 MPD ctr 2-2	TRPC4/MOR mod	TRPC4 ctr inh 2	TRPC6 block conf	TRPC6 act conf	others
Cc1ccc(N=Cc2c(O)n(C)c(=O)n(C)c2=O)nc1	-	-	-5.6	-	-	-	-	-15%	-	-	-
CCC(C)[C@H](NC(=O)N1CC(=O)Nc2ccccc21)C(=O)N1CCC[C@H]1C(=O)O (stereo partly drawn)	-	-	-	-	-	.	.	.	.	.	.
Cc1ccc(NCc2nnc(SCC(=O)Nc3ccccc3)n2CC2CCCO2)c(C)c1 (stereo not drawn)	-	-	-	-	-	.	.	.	.	.	.
O=[N+]([O-])c1cccc2c(N3CCCC3)ccnc12	-	-	-8.9	-	-	-360%	95%	-44%	56%	70%	-
CC(C)OC(=O)Cn1nc(C(c2ccccc2)c2ccccc2)oc1=O	-	-	-	-	-	.	.	.	.	.	.
CCN(CC)CCn1c2ccccc2c2cnc(N)c(C#N)c21	-	-	-7.2	-	-6	.	.	.	.	-	-	TRPC4 sel inh 2=-;TRPC4 spec=-12%;HEK293 MPD ctr 2-1=-;HEK293 MPD ctr-1=-198%
CCOC(=O)c1ccc2c(c1)n(CCCS(=O)(=O)[O-])c(/C=C/c1ccc(Cl)cc1)[n+]2CC	-	-	-7.4	-	-	-333%	-	-60%	61%	58%	-
CN(C)/C=C/C(=O)c1ccc(OCCN(C)c2ccccn2)cc1	-	-	-6.7	-	-	.	.	.	.	-	-	TRPC4 sel inh 2=46%;TRPC4 spec=37%;HEK293 MPD ctr 2-1=-;HEK293 MPD ctr-1=-
CC(C)Oc1ccc(C(CCN)C2CCCCC2)cc1 (stereo not drawn)	-	-	-6.7	-	-	.	.	.	.	-	-	TRPC4 sel inh 2=51%;TRPC4 spec=-;HEK293 MPD ctr 2-1=-;HEK293 MPD ctr-1=-
COc1nc(N(c2ccccc2)c2ccccc2)nc(-n2ccnc2)n1	-	12	-	-	-	372%	59%	64%	-	-	132%
Cc1ccc(Nc2n[nH]c(C)c2[N+](=O)[O-])cc1	-	-	-	-	-	.	.	.	.	.	.
CC1=CC(C)(C)N(C(=O)CNC2CCCCC2)c2cc(C)ccc21	-	-	-5.6	-	-	126%	-	36%	58%	50%	-
CN1CCN(c2nc3c(c(=O)[nH]c(=O)n3C)n2CCSc2nnnn2-c2ccccc2)CC1	-	-	-8.49	-	-	-236.0%	-	-27.0%	62.0%	60.5%	-
Cc1ccc(-c2nc(CNC(=O)c3cc(C)on3)cs2)cc1	-	-	-	-	-	.	.	.	.	.	.
CCOC(=O)C1=C(C)NC(=S)N(C=O)C1c1ccccc1 (stereo not drawn)	-	-	-	-	-	.	.	.	.	.	.
Cn1c(=O)c2c(nc(N3CCCCCC3)n2Cc2cccc3ccccc23)n(C)c1=O	13	-	-8.8	-	-	.	.	.	.	-	-	TRPC4 sel inh 2=-;TRPC4 spec=-;HEK293 MPD ctr 2-1=-;HEK293 MPD ctr-1=-

Compound activity as filed in PubChem.
